# Bioassay records deposited in PubChem by The Scripps Research Institute Molecular Screening Center.
# CHO parental Ca – counter-screen: ATP calcium response change in parental CHO cells. AID 463079. parental CHO-K1, ATP-induced calcium, Fluo-8 fluorescence. 0.63% of 330,000 active. inhibition, % at 5.6 µM;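 active means inhibition above that plate's mean sample inhibition plus 3 SD, cut at about 26% in these data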;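 further: 0% = ATP-challenged DMSO wells and 100% = DMSO wells without ATP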
#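 Material: Parental CHO cells | Reagent: ATP | Compound dosing: Single nominal dose of 5.6 µM per compound | Detection: Intracellular calcium via Fluo-8 no-wash fluorescent dye | Read-out: % inhibition of ATP-induced calcium mobilization | Benchmarks: Low control ATP plus DMSO, high control DMSO only | Replicates: Singlicate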
# OX1R antag-1 – blocks the human orexin 1 receptor | 1.8% of 330,000 active | inhibition, % at 6.6 µM | OX1R-expressing cells, FRET antagonist read-out | O43613; in the data active means inhibition mostly above about 38%, no sharp cut-off; inactive means mostly below about 40%;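 further: 0% = agonist challenge alone and 100% = reference antagonist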
# GPR7 antag – blocks human GPR7 receptor signaling; P48145; GPR7-expressing cells, fluorescence antagonist assay; inhibition, % at 4.4 µM; 1.1% of 290,000 active; in the data active means inhibition above about 16%, passing the limit was not always enough;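 further: cells stimulated with the agonist NPW; 0% = agonist with vehicle and 100% = vehicle without agonist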
# zfTRPN1 agonist – agonists of zebrafish TRPN1 channel; HEK293 zebrafish TRPN1-YFP, Fluo-8 calcium fluorescence; 100% = response to 87 µM carbachol; activation, % at 3 µM; 0.18% of 220,000 active; AID 1424;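 active means activation above its plate's cutoff, the mean activation of test wells on that plate plus 3 SD, cut at about 19% in these data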;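 further: 0% = DMSO alone and 100% = 87 µM carbachol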
#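 Material: zebrafish TRPN1-YFP in HEK293 cells; Doses: single test compound dose, 3 µM nominal, 0.3% DMSO; Timing: dye loading 1 h at 37 °C, then 30 min room temperature; Technique: intracellular calcium fluorescence with Fluo-8; Benchmarks: high carbachol 87 µM, low DMSO alone.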
# OX1R antag-2 – antagonists of human orexin 1 receptor | inhibition, % at 5 µM | O43613 | 0.43% of 330,000 active | CHO/OX1R cells, Fluo-8 calcium fluorescence, orexin A | AID 434989;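 active means inhibition above its plate's threshold, mean inhibition of all tested compounds on the plate plus 3 SD, cut at about 37% in these data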;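 further: 0% = orexin A challenge wells and 100% = SB-334867-A antagonist wells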
# TRPML3 agonist – human mucolipin-3 channel agonism; HEK293 TRPML3-YFP, Fluo-8 calcium fluorescence; 100% = the carbachol control signal; activation, % at 3 µM; 0.29% of 220,000 active;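 active means activation above its plate's cutoff, the mean activation of the plate's test wells plus 3 SD, cut at about 12% in these data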;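 further: 0% = DMSO only wells and 100% = carbachol wells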
# Target sequence (Q8TDD5 whole entry, looked up): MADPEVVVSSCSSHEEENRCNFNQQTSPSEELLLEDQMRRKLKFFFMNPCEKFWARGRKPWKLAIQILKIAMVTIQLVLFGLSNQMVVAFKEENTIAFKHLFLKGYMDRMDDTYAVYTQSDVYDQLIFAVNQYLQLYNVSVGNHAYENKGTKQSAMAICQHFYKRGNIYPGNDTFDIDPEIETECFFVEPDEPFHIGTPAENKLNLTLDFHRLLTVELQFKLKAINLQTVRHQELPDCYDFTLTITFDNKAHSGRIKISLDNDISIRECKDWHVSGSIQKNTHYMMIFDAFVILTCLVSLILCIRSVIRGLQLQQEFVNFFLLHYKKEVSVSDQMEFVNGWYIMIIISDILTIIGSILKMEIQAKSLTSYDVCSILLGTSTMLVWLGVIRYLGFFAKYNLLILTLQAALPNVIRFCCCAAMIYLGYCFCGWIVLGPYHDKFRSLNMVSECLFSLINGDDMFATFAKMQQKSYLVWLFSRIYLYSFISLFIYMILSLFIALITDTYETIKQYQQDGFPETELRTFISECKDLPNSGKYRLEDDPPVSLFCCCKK
#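 Test system: HEK293 cells stably carrying human TRPML3-YFP; Doses: single dose, 3 µM final nominal compound, 0.3% DMSO final; Schedule: dye loading 1 h 37 °C then 30 min ambient, 125 s read; Technique: Fluo-8 calcium fluorescence; Benchmarks: high control carbachol 87 µM, low control DMSO.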
# TRPN1 ag 2 – zebrafish TRPN1 agonism as TRPML3 agonist counter-screen | shares compounds with TRPML3 agonist | HEK293 zebrafish TRPN1-YFP, Fluo-8 calcium fluorescence; scaled: carbachol wells 100%, DMSO wells 0% | activation, % at 3 µM | 10% of 310 active;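 active means mean activation over replicates above a set limit taken from the earlier TRPN1 channel primary screen, cut at about 19% in these data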;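 further: 100% = carbachol and 0% = 0.3% DMSO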
# TRPML3 confirm – human TRPML3 agonism, confirmation. shares compounds with TRPML3 agonist. HEK293 TRPML3-YFP, Fluo-8 calcium fluorescence; 100% set by carbachol, 0% by DMSO. activation, % at 3 µM. 80% of 310 active;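 active means activation above a set limit derived from the earlier primary screen, cut at about 12% in these data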
# Numbers without * were called inactive; nt = not tested or not shown. The list is not random: actives were taken first. Their share in the collection is about 3.2%.
SMILES,CHO parental Ca,OX1R antag-1,GPR7 antag,zfTRPN1 agonist,OX1R antag-2,TRPML3 agonist,TRPN1 ag 2,TRPML3 confirm
CC(=O)N(Cc1ccco1)C1(C(=O)NC2CCCCC2)CCCCC1,-9,15,16,-1,-20,0,nt,nt
CC(=O)Nc1ccc(Nc2cc(N3CCOCC3)c3nonc3c2[N+](=O)[O-])cc1,-9,32,3,-1,-9,0,nt,nt
COc1ccc(N(C)S(=O)(=O)c2ccc(C)cc2)c([N+](=O)[O-])c1,-15,23,10,-2,-23,35*,-1,42*
COC(=O)c1[nH]c2c(c1C)C(=O)CC(c1cccs1)C2 (stereo unspecified),-19,23,3,1,-15,26*,0,0
CC1CCN(C(=S)NC(=O)c2ccco2)CC1,-3,4,-21,nt,-8,nt,nt,nt
COc1ccc(-c2cc3nc(C)cc(N)n3n2)cc1,-8,4,-7,0,-18,-1,nt,nt
Nc1nc(SCC(=O)Nc2ccc([N+](=O)[O-])cc2)[nH]c(=O)c1NC(=O)c1ccc(Br)o1,5,16,-8,nt,-11,nt,nt,nt
CCOc1ccc(NC(=O)CN(C)C(=O)c2ccc3nc(CC)c(CC)nc3c2)cc1OCC,-14,18,nt,nt,-40,nt,nt,nt
CCCCC(CC)C(=O)Nc1ncc([N+](=O)[O-])s1 (stereo unspecified),38*,36,-5,14,25,13*,16,6
COc1ccccc1Nc1cc2cc(Br)ccc2c(=O)[nH]1,-18,46,nt,nt,2,nt,nt,nt
CCOC(=O)c1sc(=S)n(C)c1NC(=O)c1ccc(C(C)(C)C)cc1,-17,18,-17,11,24,14*,16,10
CC1CCCC(C)N1C(=C(Cl)Cl)C(=C1SCCS1)[N+](=O)[O-] (stereo unspecified),-10,31,-27,0,-27,14*,10,55*
CC(C)Cc1ccc(/C=C/C(=O)NC2CC2)cc1,-8,29,-7,5,2,3,nt,nt
CCCCNc1nc2ccccc2nc1NS(=O)(=O)c1ccc(F)cc1,-10,11,2,nt,-29,nt,nt,nt
CCN(CC)C(=S)SCC(=O)NC12CC3CC(CC(C3)C1)C2,-20,17,-9,0,-22,12*,0,28*
C=CCOc1ccc2c(c1)c(S(=O)(=O)c1ccc(C)cc1)cn2COC,-18,11,-7,1,-18,127*,0,139*
Nc1nonc1-n1nnc(C(=O)N/N=C/c2ccc(OCc3ccccc3)cc2)c1CN1CCCCC1,-19,3,-16,nt,-1,nt,nt,nt
COc1ccc(/C=N\NC(=S)SCN2C(=O)C3CCC(C)(C2=O)C3(C)C)cc1 (stereo unspecified),-20,24,-11,-1,-33,39*,0,0
CC(=O)c1nn(-c2ccccc2)cc1C(=O)c1ccc(Br)cc1,40*,11,-14,0,10,1,nt,nt
Cc1sc(NC(=O)C2C3CCC(C3)C2C(=O)O)c(C(N)=O)c1-c1ccc(C(C)(C)C)cc1 (stereo unspecified),-19,19,-10,1,-15,18*,1,0
O=C(N/C(=C/c1ccccc1F)C(=O)N1CCCCC1)c1ccccc1,-12,15,-1,nt,-20,nt,nt,nt
COCC(=O)N1CCC(Oc2ccc(C(=O)NC3Cc4ccccc4C3)cc2)CC1,-3,5,-19,nt,4,nt,nt,nt
COc1ccc(OC)c(N(CC(=O)N2CCCCC2)S(=O)(=O)c2ccc(OC)c(OC)c2)c1,-20,29,-8,0,-17,88*,2,105*
O=C(N/C(=C\c1ccc([N+](=O)[O-])cc1)C(=O)N1CCCCC1)c1ccccc1,-7,75*,-5,0,-23,1,nt,nt
C[N+](C)(C)C/C=C1/COCO1,-10,-6,3,8,-4,52*,14,40*
SMILES,CHO parental Ca,OX1R antag-1,GPR7 antag,zfTRPN1 agonist,OX1R antag-2,TRPML3 agonist,TRPN1 ag 2,TRPML3 confirm
CC(C)Cn1c(SCC(=O)N2CCc3ccccc3C2)nc2cc(Cl)ccc2c1=O,-27,29,-3,1,-29,0,nt,nt
COC(=O)c1ccc(/C=C(\C#N)c2nc3ccccc3s2)cc1,49*,8,-4,14,56*,14*,1,1
Cc1ccc(S(=O)(=O)N(C)c2ccc(C)c([N+](=O)[O-])c2)cc1,-2,21,-2,-2,2,69*,-1,72*
N#Cc1ccsc1NC(=O)c1cccc([N+](=O)[O-])c1,-7,36,-8,4,-5,2,nt,nt
COCCN(C(=O)Cc1cccs1)C(C(=O)NC1CCCC1)c1cc(OC)c(OC)c(OC)c1 (stereo unspecified),-14,23,-13,1,-19,1,nt,nt
O=C(C1=C(O)C(=O)N(c2nccs2)C1c1ccccc1)c1cc2ccccc2o1 (stereo unspecified),38,6,5,16,52*,12*,5,2
CN(C)c1ccc(/C=N\NC(=S)SCN2C(=O)C3CCC(C)(C2=O)C3(C)C)cc1 (stereo unspecified),-9,39,2,0,-24,16*,0,0
CCN(c1ccccc1)S(=O)(=O)c1ccc(F)cc1C,-8,19,-28,-2,-8,24*,-3,50*
CC(C)CC1Nc2ncnc(N3CCN(c4ccccc4)CC3)c2N(Cc2ccc(Cl)cc2)C1=O (stereo unspecified),-37,12,nt,nt,-51,nt,nt,nt
Cc1ccc(C)c(OC(C)C(=O)Nc2nccs2)c1 (stereo unspecified),-11,14,-5,nt,-17,nt,nt,nt
O=C(CN(Cc1ccc(Cl)cc1)C(=O)c1csnn1)NCc1ccc(F)cc1,-19,25,-6,nt,-28,nt,nt,nt
Nc1nonc1-c1nc2ccccc2n1CC(=O)Nc1ccccc1,7,7,5,1,-6,1,nt,nt
O=C(NNC1=NCCC1)C1CC1,-8,5,-8,0,-19,0,nt,nt
Cc1nc(-c2cccc(NC(=O)c3cccs3)c2)cs1,-33,45,-9,2,-22,0,nt,nt
O=C(Nc1ccncc1)Nc1ccc(F)c(Cl)c1,23,20,3,7,21,12*,10,9
